High-throughput results deposited in PubChem by The Scripps Research Institute Molecular Screening Center.
HIV Rev-RRE inh: HIV-1 Rev-RRE binding inhibitors, primary screen, biochemical, FRET, protein-RNA interaction | actives 0.79% (n = 97,000) | AID 704, 2007 | Rev peptide-RRE RNA binding | inhibition, % at 8 µM;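 active = inhibition above the screen-wide mean plus 3 SD, cut at about 35% in these data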;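 also: 0% = median DMSO wells and 100% = median Neomycin B control wells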
Target sequence (P05866 whole entry, looked up): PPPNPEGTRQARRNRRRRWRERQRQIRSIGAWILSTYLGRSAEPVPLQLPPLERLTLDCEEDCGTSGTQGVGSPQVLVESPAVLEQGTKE
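System: Cy5-labelled duplex RRE RNA binding fluorescein-labelled HIV Rev peptide; Signal: fluorescein-to-Cy5 FRET, 480 nm excitation; Also added: labelled Rev peptide; Compound: one concentration, 8 µM nominal; Buffer or medium: HEPES pH 7.5 salt buffer with EDTA; Read-out: % inhibition of FRET ratio versus controls; Schedule: 5 min preincubation and 15 min binding, 25 °C.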
GALR2 blocker: GALR2 antagonists in receptor-expressing cells, primary screen; Galanin receptor type 2 (Homo sapiens), O43603; actives 0.39% (n = 140,000); antagonist mode; inhibition, % at 4 µM;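 also: cells stimulated with galanin 1-16 at roughly its EC80; 0% = agonist challenge control and 100% = basal control without agonist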
GALR2 agonist: GALR2 receptor agonists, primary screen, cell-based. GALR2-expressing cells, agonist activation read-out. activation, % (concentration not given with the values). actives 0.48% (n = 140,000). AID 803, 2007; in the data active = activation above about 5%, passing the limit was not always enough;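 also: 0% = vehicle buffer wells and 100% = reference agonist at full effect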
S1P2 agonist: S1P2 receptor agonists, primary screen, cell-based; Sphingosine 1-phosphate receptor 2 (Homo sapiens), O95136; S1P2-expressing cell line, agonist reporter read-out; activation, % at 4.5 µM; actives 0.46% (n = 97,000); AID 729, 2007; in the data active = activation above about 16%;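 also: 0% = vehicle low control and 100% = maximal reference agonist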
Target sequence (O95136 whole entry, looked up): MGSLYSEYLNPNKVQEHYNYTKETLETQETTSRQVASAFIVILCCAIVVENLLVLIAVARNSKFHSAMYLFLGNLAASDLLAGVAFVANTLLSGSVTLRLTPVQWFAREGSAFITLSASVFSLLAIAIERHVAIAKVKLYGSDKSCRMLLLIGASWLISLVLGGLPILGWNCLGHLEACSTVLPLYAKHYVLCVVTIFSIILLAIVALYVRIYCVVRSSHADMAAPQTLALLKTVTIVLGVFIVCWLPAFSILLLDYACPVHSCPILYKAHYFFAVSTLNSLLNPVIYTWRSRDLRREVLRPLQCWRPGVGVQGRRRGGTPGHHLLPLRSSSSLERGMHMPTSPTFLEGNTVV
S1P2 antag: human S1P2 receptor antagonists, primary screen, cell-based; Sphingosine 1-phosphate receptor 2 (Homo sapiens), O95136; cell-based S1P2 antagonist assay, inhibition at 5 uM; inhibition, % at 5 µM; actives 0.21% (n = 97,000); AID 736, 2007; in the data active = inhibition above about 45%;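 also: CRE beta-lactamase reporter cells expressing human S1P2 stimulated with S1P; 0% = agonist at EC80 alone and 100% = agonist plus reference antagonist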
GALR2 ag confirm: GALR2 agonists, retest of hits, confirmation, cell-based; shares compounds with GALR2 agonist; GALR2-expressing cells, agonist activation; activation, % at 5.6 µM; actives 10% (n = 460); AID 864, 2007; in the data active = activation above about 8.4%;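 also: 0% = buffer-only vehicle wells and 100% = full reference agonist response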
BLA activ ctr: activators of NFAT-driven beta-lactamase reporter, confirmation, counter-screen for GALR2 agonist project, CHO NFAT-bla cells, FRET readout | actives 10% (n = 460) | activation, % at 5.6 µM | AID 865, 2007 | shares compounds with GALR2 agonist | beta-lactamase FRET activation;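 active = activation above the screen-wide mean activation plus 3 SD, cut at about 8% in these data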;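 also: 0% = DMSO with PBS wells and 100% = thapsigargin positive control wells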
GALR2 blk conf: GALR2 antagonists, retest of hits, confirmation, cell-based; shares compounds with GALR2 blocker; GALR2-expressing cells, antagonist mode, inhibition; inhibition, % at 4 µM; actives 60% (n = 480); AID 866, 2007;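 also: cells stimulated with galanin at about its EC80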
BLA inhib ctr: inhibitors of NFAT-driven beta-lactamase reporter, confirmation, counter-screen for GALR2 antagonist project, CHO NFAT-bla cells, FRET readout; shares compounds with GALR2 blocker; thapsigargin-stimulated; inhibition, % at 4.2 µM; actives 36% (n = 480); AID 867, 2007;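 active = inhibition above the mean inhibition across tested compounds plus 3 SD, cut at about 27% in these data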;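 also: 0% = 500 nM thapsigargin stimulated wells and 100% = unstimulated BSA only wells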
* marks the source's active call; other numbers are inactive results; [ ] = another dose, or the depositor's remark. The list is not random: actives were taken first. Their share in the collection is about 1.6%. Rule as the data show it, unless noted: active = inhibition above about 27%; inactive = the rest.

What do the screens show for `Cc1ccc(C23CC4CC(CC(C(=O)OCC(=O)NC5CCS(=O)(=O)C5)(C4)C2)C3)cc1` (stereo unspecified)?
GALR2 blocker: 3.2; GALR2 agonist: 1.1

Results for C=C(C)CN1CCN(c2c(CCC#N)c(C)c(C#N)c3nc4ccccc4n23)CC1 ?
GALR2 blocker: 1.6; GALR2 agonist: 12.4*; GALR2 ag confirm: 3.4; BLA activ ctr: 0.6

How did CC1(C)OC2OC(C(=O)N/N=C/c3cc(Br)ccc3O)C3OC(C)(C)OC3C2O1 (stereo unspecified) do in these assays?
GALR2 blocker: 8.2; GALR2 agonist: -2.3

How did Cc1ccc(/C=N/Nc2ccnc3cc(Cl)ccc23)c(C)c1 do in these assays?
GALR2 blocker: 31.8*; GALR2 agonist: 13.6*; GALR2 ag confirm: 19.4*; BLA activ ctr: 10.0*; GALR2 blk conf: 41.8*; BLA inhib ctr: 42.4*

Results for COc1ccc(OCCNc2cc(Cl)ccc2[N+](=O)[O-])cc1 ?
HIV Rev-RRE inh: 6.3; GALR2 blocker: 71.2*; GALR2 agonist: -3.7; S1P2 agonist: 0.6; S1P2 antag: -1.3; GALR2 blk conf: 10.7; BLA inhib ctr: 5.2

Results for O=c1oc2cc(O)ccc2cc1-c1nc2c(s1)CCc1ccccc1-2 ?
GALR2 blocker: 36.6*; GALR2 agonist: 13.7*; GALR2 ag confirm: 3.8; BLA activ ctr: 0.9; GALR2 blk conf: 65.9*; BLA inhib ctr: 70.0*

Results for CCN1c2ccccc2NC2N=C(OC)C(c3ccccc3)C21 (stereo unspecified) ?
HIV Rev-RRE inh: -2.7; GALR2 blocker: -5.6; GALR2 agonist: -0.3; S1P2 agonist: -2.0; S1P2 antag: 8.1

What do the screens show for `N#C/C(=C/c1ccc(-c2ccc(S(N)(=O)=O)cc2)o1)c1nc2ccccc2s1`?
GALR2 blocker: 28.4*; GALR2 agonist: 0.0; GALR2 blk conf: 40.8*; BLA inhib ctr: 51.6*

What do the screens show for `CCOc1cc(C(=O)NCCCn2ccnc2)cc(OCC)c1OCC`?
GALR2 blocker: 8.0; GALR2 agonist: -1.6

How did CC(=O)c1c(C)[nH]c(C(=O)OCC(=O)Nc2ccc(Cl)cc2[N+](=O)[O-])c1C do in these assays?
GALR2 blocker: 36.1*; GALR2 agonist: -0.2; GALR2 blk conf: 50.9*; BLA inhib ctr: 19.3

Results for COC(=O)C1=CN(C2CC2)C=C(C(=O)OC)C1c1ccccc1OC ?
HIV Rev-RRE inh: -0.5; GALR2 blocker: -3.0; GALR2 agonist: 10.5; S1P2 agonist: 12.9; S1P2 antag: -28.1; GALR2 ag confirm: 0.7; BLA activ ctr: 2.9

How did CN(C)c1ccc(/C=C/c2nc3ccccc3s2)cc1 do in these assays?
HIV Rev-RRE inh: 105.8*[fluorescence artefact?]; GALR2 blocker: 44.8*; GALR2 agonist: 20.0*; S1P2 agonist: 0.7; S1P2 antag: 57.7*; GALR2 ag confirm: 5.9; BLA activ ctr: 9.6*; GALR2 blk conf: 31.7*; BLA inhib ctr: 41.3*

How did Cc1cc(C)c(NC(=O)CSc2nnc(SCC(=O)Nc3c(C)cc(C)cc3C)n2N)c(C)c1 do in these assays?
HIV Rev-RRE inh: 5.9; GALR2 blocker: -8.4; GALR2 agonist: -0.7; S1P2 agonist: -8.7; S1P2 antag: -12.6

How did Cc1ccc(/C=C(\C#N)c2nc3ccccc3[nH]2)s1 do in these assays?
HIV Rev-RRE inh: 6.7; GALR2 blocker: 29.8*; GALR2 agonist: -2.7; S1P2 agonist: -1.6; S1P2 antag: -18.9; GALR2 blk conf: 33.7*; BLA inhib ctr: 21.0

What do the screens show for `Cc1ccc(C)c(S(=O)(=O)C(C#N)c2nc3ccccc3nc2N2CCOCC2)c1` (stereo unspecified)?
HIV Rev-RRE inh: 3.6; GALR2 blocker: 9.9; GALR2 agonist: 0.1; S1P2 agonist: -4.2; S1P2 antag: -0.2

What do the screens show for `Cc1nn2cc(-c3ccc(Cl)cc3)nc2s1`?
HIV Rev-RRE inh: 4.6; GALR2 blocker: 6.3; GALR2 agonist: 9.8; S1P2 agonist: -4.8; S1P2 antag: 25.9; GALR2 ag confirm: -0.5; BLA activ ctr: -2.3

How did Cc1ccc(CNc2ncccc2-c2nc3cc(Cl)ccc3o2)cc1 do in these assays?
HIV Rev-RRE inh: 6.0; GALR2 blocker: 8.0; GALR2 agonist: -2.4; S1P2 agonist: -6.1; S1P2 antag: 12.2

How did Cn1c(-c2c(N)n(-c3ccccc3)c3nc4ccccc4nc23)nc2ccccc21 do in these assays?
GALR2 blocker: 33.1*; GALR2 agonist: 0.3; GALR2 blk conf: 34.5*; BLA inhib ctr: 47.3*

What do the screens show for `CC1CN(C2CCN(S(=O)(=O)Cc3ccccc3)CC2)CC(C)O1` (stereo unspecified)?
HIV Rev-RRE inh: 7.7; GALR2 blocker: -8.6; GALR2 agonist: 9.5; S1P2 agonist: -0.6; S1P2 antag: 18.4; GALR2 ag confirm: -0.7; BLA activ ctr: -1.8

What do the screens show for `CC(=O)N1N=C(c2ccc(C)cc2)OC1c1ccc(C)cc1` (stereo unspecified)?
HIV Rev-RRE inh: 12.0; GALR2 blocker: -7.6; GALR2 agonist: 76.9*; S1P2 agonist: -3.4; S1P2 antag: -6.4; GALR2 ag confirm: -0.7; BLA activ ctr: 0.0

Results for CC(C)(C)c1cc[n+](-c2nc([O-])sc2C=O)cc1 ?
GALR2 blocker: 9.7; GALR2 agonist: -1.6

How did Cc1ccc(/C=N/NC(=O)c2cc(C3CC3)nc3ccccc23)o1 do in these assays?
GALR2 blocker: 2.0; GALR2 agonist: 1.0

How did CCc1c(C)nc2ncnn2c1NCCc1ccc(OC)cc1 do in these assays?
HIV Rev-RRE inh: 1.9; GALR2 blocker: 32.0*; GALR2 agonist: -1.8; S1P2 agonist: -9.6; S1P2 antag: 26.6; GALR2 blk conf: 35.4*; BLA inhib ctr: 10.2

What do the screens show for `CCC(=O)c1ccc(OCC(O)CN2CCN(C(c3ccccc3)c3ccccc3)CC2)cc1` (stereo unspecified)?
HIV Rev-RRE inh: 5.9; GALR2 blocker: 1.1; GALR2 agonist: -0.8; S1P2 agonist: -7.4; S1P2 antag: 10.8

What do the screens show for `CCOC(=O)C1=C(O)/C(=C/c2ccccn2)SC1=Nc1ccc(Cl)cc1`?
GALR2 blocker: 8.8; GALR2 agonist: -0.1

Results for CCOc1c(Cl)cc(/C=N/NC(N)=S)cc1OC ?
GALR2 blocker: 0.8; GALR2 agonist: -1.4

How did N#C/C(=C\c1ccc(Sc2nc3ccccc3[nH]2)o1)c1ccccc1 do in these assays?
HIV Rev-RRE inh: 16.3; GALR2 blocker: 6.4; GALR2 agonist: -2.3; S1P2 agonist: -2.5; S1P2 antag: -22.0
